In ChEMBL document CHEMBL2331396, “Exploration of 1-(3-chloro-4-(4-oxo-4H-chromen-2-yl)phenyl)-3-phenylurea derivatives as selective dual inhibitors of Raf1 and JNK1 kinases for anti-tumor treatment” (Bioorg Med Chem, 2013):
Calls of active or inactive are those of the source. The calls are words filed in the database; no cut-off is given here.

Legend:
[1] = Cytotoxicity against human HL7702 cells assessed as inhibition rate at 100 uM measured after 48 hrs by MTT assay; format: cell-based, L02; conditions: read-out: INH
Outline: (§1)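 Normal liver cells were grown in DMEM with 10% FBS plus penicillin/streptomycin at 37 °C, 5% CO₂. They were seeded at 5 × 10⁵ cells/mL and incubated 24 h. Compounds from DMSO stock were added at final 50 or 100 µM (DMSO <1%), in triplicate, for 48 h. MTT was added for 4 h, formazan dissolved in DMSO, A495 read, and inhibition rate calculated.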

[2] = system: HepG2; test: Antiproliferative activity against human HepG2 cells assessed as growth inhibition measured after 48 hrs by MTT assay; format: functional, cell-based; conditions: HepG2, 48 h
Outline: (§2)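 Compounds dissolved in DMSO and diluted in medium to final 0.5–50 µM (final DMSO <1%). Cells were grown in DMEM with 10% FBS, penicillin and streptomycin at 37 °C, 5% CO₂. They were seeded at 5 × 10⁵ cells/mL, incubated 24 h, then treated in triplicate per concentration for 48 h. MTT was added for 4 h, formazan dissolved in DMSO, absorbance read at 495 nm, and IC50 derived.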

[3] = Cytotoxicity against human QSG7701 cells assessed as inhibition rate at 50 uM measured after 48 hrs by MTT assay; format: cell-based; conditions: read-out: INH; outline: as §1
[4] = Cytotoxicity against human HL7702 cells assessed as inhibition rate at 50 uM measured after 48 hrs by MTT assay; format: cell-based, L02; conditions: read-out: INH; outline: as §1
[5] = Cytotoxicity against human QSG7701 cells assessed as inhibition rate at 100 uM measured after 48 hrs by MTT assay; format: cell-based; conditions: read-out: INH; outline: as §1
[6] = system: A549; test: Antiproliferative activity against human A549 cells assessed as growth inhibition measured after 48 hrs by MTT assay; format: functional, cell-based; conditions: A549, 48 h; outline: as §2
[7] = system: HCT-116; test: Antiproliferative activity against human HCT116 cells assessed as growth inhibition measured after 48 hrs by MTT assay; format: functional, cell-based; conditions: HCT-116, 48 h; outline: as §2
[8] = target: RAF proto-oncogene serine/threonine-protein kinase (Homo sapiens) (UniProt P04049); test: Inhibition of Raf1 (unknown origin) at 50 uM
Outline: (§3)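 Kinase-Glo Plus luminescent assay. Enzyme, substrate, ATP and compound were mixed in 25 mM HEPES pH 7.4 with 10 mM MgCl₂ and incubated 1 h at 30 °C. The reaction was stopped with an equal volume of Kinase-Glo Plus reagent. Luminescence reflects remaining ATP, inversely related to kinase activity, and is reported as percent inhibition at a single concentration.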

[9] = target: Mitogen-activated protein kinase 14 (Homo sapiens) (UniProt Q16539); test: Inhibition of p38-alpha (unknown origin) at 50 uM; outline: as §3
[10] = target: Mitogen-activated protein kinase 14 (Homo sapiens) (UniProt Q16539); test: Inhibition of p38-alpha (unknown origin) at 100 uM; outline: as §3
[11] = system: HepG2; test: Induction of human HepG2 cells assessed as early apoptotic cells at 10 uM measured after 24 hrs by Annexin VFITC/PI assay; format: functional
[12] = system: HepG2; test: Cell cycle arrest in human HepG2 cells assessed as cells at S phase at 10 uM measured after 36 hrs by flow cytometric analysis; format: functional
[13] = system: HepG2; test: Cell cycle arrest in human HepG2 cells assessed as cells at S phase at 10 uM measured after 12 hrs by flow cytometric analysis; format: functional
[14] = system: HepG2; test: Induction of human HepG2 cells assessed as late apoptotic cells at 10 uM measured after 24 hrs by Annexin VFITC/PI assay; format: functional
[15] = system: HepG2; test: Cell cycle arrest in human HepG2 cells assessed as cells at G2+M phase at 10 uM measured after 36 hrs by flow cytometric analysis; format: functional
[16] = system: HepG2; test: Cell cycle arrest in human HepG2 cells assessed as cells at G2+M phase at 10 uM measured after 12 hrs by flow cytometric analysis; format: functional
[17] = system: HepG2; test: Induction of human HepG2 cells assessed as early apoptotic cells at 10 uM measured after 12 hrs by Annexin VFITC/PI assay; format: functional
[18] = system: HepG2; test: Cell cycle arrest in human HepG2 cells assessed as cells at G0/G1 phase at 10 uM measured after 12 hrs by flow cytometric analysis; format: functional
[19] = target: Mitogen-activated protein kinase 3 (Homo sapiens) (UniProt P27361); test: Inhibition of ERK1 (unknown origin) at 50 uM
Outline: (§4)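 Luminescent Kinase-Glo Plus assay. Enzyme, substrate, ATP and compound were mixed in pH 7.4 buffer containing 25 mM HEPES and 10 mM MgCl2, then incubated at 30 °C for 1 h. An equal volume of Kinase-Glo Plus reagent stopped the reaction before luminescence was read. Signal tracks remaining ATP and runs inversely to kinase activity; results are given as percent inhibition.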

[20] = system: HepG2; test: Induction of human HepG2 cells assessed as early apoptotic cells at 10 uM measured after 36 hrs by Annexin VFITC/PI assay; format: functional
[21] = system: HepG2; test: Cell cycle arrest in human HepG2 cells assessed as cells at S phase at 10 uM measured after 48 hrs by flow cytometric analysis; format: functional
[22] = system: HepG2; test: Induction of human HepG2 cells assessed as late apoptotic cells at 10 uM measured after 36 hrs by Annexin VFITC/PI assay; format: functional
[23] = system: HepG2; test: Induction of human HepG2 cells assessed as late apoptotic cells at 10 uM measured after 12 hrs by Annexin VFITC/PI assay; format: functional
[24] = target: Mitogen-activated protein kinase 8 (Homo sapiens) (UniProt P45983); test: Inhibition of JNK1 in human HepG2 cells assessed as c-Jun phosphorylation at 10 uM measured after 2 hrs by Western blot analysis; format: cell-based
Outline: (§5)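 Cells were lysed on ice for 50 min in HEPES pH 7.9/KCl/EDTA/NP-40 buffer with Na₃VO₄, NaF and protease inhibitors. Protein was quantified by Coomassie, run on 15% SDS-PAGE and transferred to PVDF. Membranes were blocked in 5% milk for 2 h and probed with total/phospho ERK1/2 or c-Jun antibodies for 2 h at room temperature. Detection was by HRP secondary antibody and chemiluminescence.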

[25] = target: Mitogen-activated protein kinase 8 (Homo sapiens) (UniProt P45983); test: Inhibition of JNK1 in human HepG2 cells assessed as inhibition of methyl methane sulfonate-induced c-Jun phosphorylation at 100 uM measured after 2 hrs by Western blot analysis; format: cell-based; outline: as §5
[26] = system: HepG2; test: Induction of human HepG2 cells assessed as early apoptotic cells at 10 uM measured after 48 hrs by Annexin VFITC/PI assay; format: functional
[27] = target: Mitogen-activated protein kinase 1 (Homo sapiens) (UniProt P28482); conditions: at 50 µM
[28] = system: HepG2; test: Cell cycle arrest in human HepG2 cells assessed as cells at G0/G1 phase at 10 uM measured after 48 hrs by flow cytometric analysis; format: functional
[29] = system: HepG2; test: Cell cycle arrest in human HepG2 cells assessed as cells at S phase at 10 uM measured after 24 hrs by flow cytometric analysis; format: functional
[30] = target: Mitogen-activated protein kinase 8 (Homo sapiens) (UniProt P45983); test: Inhibition of JNK1 (unknown origin) at 50 uM; outline: as §4
[31] = system: HepG2; test: Cell cycle arrest in human HepG2 cells assessed as cells at G0/G1 phase at 10 uM measured after 24 hrs by flow cytometric analysis; format: functional
[32] = system: HepG2; test: Cell cycle arrest in human HepG2 cells assessed as cells at G0/G1 phase at 10 uM measured after 36 hrs by flow cytometric analysis; format: functional
[33] = target: RAF proto-oncogene serine/threonine-protein kinase (Homo sapiens) (UniProt P04049); test: Inhibition of Raf1 in human HepG2 cells assessed as ERK1/2 phosphorylation at 10 uM measured after 2 hrs by Western blot analysis; format: cell-based; conditions: in the assay text read “4 hrs” for “2 hrs”; outline: as §5
[34] = system: HepG2; test: Cell cycle arrest in human HepG2 cells assessed as cells at G2+M phase at 10 uM measured after 24 hrs by flow cytometric analysis; format: functional
[35] = system: HepG2; test: Cell cycle arrest in human HepG2 cells assessed as cells at G2+M phase at 10 uM measured after 48 hrs by flow cytometric analysis; format: functional
[36] = system: HepG2; test: Induction of human HepG2 cells assessed as late apoptotic cells at 10 uM measured after 48 hrs by Annexin VFITC/PI assay; format: functional

Sequence of RAF proto-oncogene serine/threonine-protein kinase (Homo sapiens) (P04049 whole entry): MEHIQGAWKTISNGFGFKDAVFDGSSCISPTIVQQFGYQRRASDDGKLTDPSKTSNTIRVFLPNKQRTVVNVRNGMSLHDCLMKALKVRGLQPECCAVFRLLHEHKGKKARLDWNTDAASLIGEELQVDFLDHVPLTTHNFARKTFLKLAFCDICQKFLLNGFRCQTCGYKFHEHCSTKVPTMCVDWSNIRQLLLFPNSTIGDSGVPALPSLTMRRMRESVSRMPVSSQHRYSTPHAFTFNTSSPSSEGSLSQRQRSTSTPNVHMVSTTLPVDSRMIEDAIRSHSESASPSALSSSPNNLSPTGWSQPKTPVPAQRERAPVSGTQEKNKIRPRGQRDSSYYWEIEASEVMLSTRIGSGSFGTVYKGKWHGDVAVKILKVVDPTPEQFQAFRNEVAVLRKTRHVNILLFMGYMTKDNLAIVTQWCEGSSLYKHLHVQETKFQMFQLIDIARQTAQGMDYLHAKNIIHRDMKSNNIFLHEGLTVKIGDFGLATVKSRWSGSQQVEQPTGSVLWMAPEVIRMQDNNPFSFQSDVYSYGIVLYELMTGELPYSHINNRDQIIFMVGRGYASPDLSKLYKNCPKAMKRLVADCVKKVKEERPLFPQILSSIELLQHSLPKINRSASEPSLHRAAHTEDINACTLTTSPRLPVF
Sequence of Mitogen-activated protein kinase 8 (Homo sapiens) (P45983 whole entry): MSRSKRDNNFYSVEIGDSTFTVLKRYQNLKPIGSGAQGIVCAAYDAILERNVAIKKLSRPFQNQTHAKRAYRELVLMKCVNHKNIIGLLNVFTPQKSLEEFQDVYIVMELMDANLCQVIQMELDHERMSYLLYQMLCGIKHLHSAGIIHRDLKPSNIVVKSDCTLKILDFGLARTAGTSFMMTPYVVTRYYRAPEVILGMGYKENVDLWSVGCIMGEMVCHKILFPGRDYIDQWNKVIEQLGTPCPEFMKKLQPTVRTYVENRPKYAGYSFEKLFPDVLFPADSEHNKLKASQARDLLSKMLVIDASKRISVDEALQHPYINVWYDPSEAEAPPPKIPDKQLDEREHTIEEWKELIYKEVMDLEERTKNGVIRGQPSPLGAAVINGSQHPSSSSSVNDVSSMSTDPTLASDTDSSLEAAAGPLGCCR
Sequence of Mitogen-activated protein kinase 14 (Homo sapiens) (Q16539 whole entry): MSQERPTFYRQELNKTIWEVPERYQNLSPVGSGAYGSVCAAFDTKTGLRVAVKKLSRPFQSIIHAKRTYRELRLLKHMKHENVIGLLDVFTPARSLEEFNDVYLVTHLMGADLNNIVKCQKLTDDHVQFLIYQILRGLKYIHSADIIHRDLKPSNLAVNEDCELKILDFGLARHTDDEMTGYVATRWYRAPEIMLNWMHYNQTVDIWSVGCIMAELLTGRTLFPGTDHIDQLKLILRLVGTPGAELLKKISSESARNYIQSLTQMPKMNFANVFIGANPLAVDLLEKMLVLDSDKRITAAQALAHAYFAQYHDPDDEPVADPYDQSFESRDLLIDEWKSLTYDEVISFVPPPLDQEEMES
Sequence of Mitogen-activated protein kinase 1 (Homo sapiens) (P28482 whole entry): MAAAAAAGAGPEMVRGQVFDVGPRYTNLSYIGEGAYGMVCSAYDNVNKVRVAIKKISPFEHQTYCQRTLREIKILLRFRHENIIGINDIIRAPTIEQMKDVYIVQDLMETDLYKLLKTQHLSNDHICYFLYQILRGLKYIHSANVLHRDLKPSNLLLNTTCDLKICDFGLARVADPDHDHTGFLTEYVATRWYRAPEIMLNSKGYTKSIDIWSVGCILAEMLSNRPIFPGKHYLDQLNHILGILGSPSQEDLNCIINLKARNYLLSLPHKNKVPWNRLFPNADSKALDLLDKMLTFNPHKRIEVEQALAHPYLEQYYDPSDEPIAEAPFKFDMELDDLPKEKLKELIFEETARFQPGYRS
Sequence of Mitogen-activated protein kinase 3 (Homo sapiens) (P27361 whole entry): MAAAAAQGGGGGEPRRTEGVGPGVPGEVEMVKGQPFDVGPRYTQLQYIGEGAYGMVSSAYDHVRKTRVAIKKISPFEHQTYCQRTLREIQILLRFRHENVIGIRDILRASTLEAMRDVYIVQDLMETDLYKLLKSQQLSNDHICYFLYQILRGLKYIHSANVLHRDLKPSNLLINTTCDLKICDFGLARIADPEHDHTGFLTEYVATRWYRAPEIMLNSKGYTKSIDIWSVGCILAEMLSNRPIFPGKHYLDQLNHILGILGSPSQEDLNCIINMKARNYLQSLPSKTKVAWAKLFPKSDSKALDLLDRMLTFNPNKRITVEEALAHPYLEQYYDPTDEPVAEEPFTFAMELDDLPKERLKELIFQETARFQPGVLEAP

CCc1ccc2oc(-c3ccc(NC(=O)Cc4ccc(F)cc4)cc3Cl)cc(=O)c2c1
cytotoxicity at 48 h, 100 µM [1]: 45.2% | IC50 [2]: > 50 µM | cytotoxicity at 48 h, 50 µM [3]: 16.2% | cytotoxicity at 48 h, 50 µM [4]: 29.1% | cytotoxicity at 48 h, 100 µM [5]: 36.9% | IC50 [6]: > 50 µM | IC50 [7]: > 50 µM

O=C(Nc1cccc(Cl)c1)Nc1ccc(-c2cc(=O)c3cc(F)ccc3o2)c(Cl)c1
cytotoxicity at 48 h, 100 µM [1]: 54.2% | IC50 [2]: 31.7 µM | cytotoxicity at 48 h, 50 µM [3]: 26.8% | cytotoxicity at 48 h, 50 µM [4]: 20.1% | cytotoxicity at 48 h, 100 µM [5]: 57.7% | IC50 [6]: > 50 µM | IC50 [7]: 24.2 µM

Nc1ccc(-c2cc(=O)c3ccc(O)cc3o2)c(Cl)c1
inhibition [8]: inactive | inhibition [9]: inactive

COc1ccc2oc(-c3ccc(NC(=O)Nc4cccc(Cl)c4)cc3Cl)cc(=O)c2c1
cytotoxicity at 48 h, 100 µM [1]: 40.6% | IC50 [2]: 26.3 µM | cytotoxicity at 48 h, 50 µM [3]: 15.9% | cytotoxicity at 48 h, 50 µM [4]: 35.7% | cytotoxicity at 48 h, 100 µM [5]: 30.1% | IC50 [6]: 11 µM | IC50 [7]: 9.6 µM

O=C(Nc1cccc(Cl)c1)Nc1ccc(-c2cc(=O)c3ccccc3o2)c(Cl)c1
cytotoxicity at 48 h, 100 µM [1]: 47.1% | IC50 [2]: 9.7 µM | cytotoxicity at 48 h, 50 µM [3]: 48.9% | cytotoxicity at 48 h, 50 µM [4]: 26.8% | cytotoxicity at 48 h, 100 µM [5]: 62.4% | IC50 [6]: 14 µM | IC50 [7]: 25.4 µM

CCc1ccc2oc(-c3ccc(N)cc3Cl)cc(=O)c2c1
inhibition [8]: 27% | inhibition [10]: 14.5%

CCc1ccc2oc(-c3ccc(NC(=O)Nc4ccc(Cl)cc4)cc3Cl)cc(=O)c2c1
Activity [11]: 0.44% | Activity [12]: 24.69% | inhibition [8]: 65.6% | Activity [13]: 19.92% | Activity [14]: 1.2% | cytotoxicity at 48 h, 100 µM [1]: 28.3% | Activity [15]: 9.14% | Activity [16]: 8.81% | Activity [17]: 0.27% | Activity [18]: 69.43% | IC50 [2]: 8.3 µM | inhibition [19]: inactive | Activity [20]: 0.46% | Activity [21]: 20.57% | Activity [22]: 1.37% | Activity [23]: 1.22% | inhibition [24]: inactive | cytotoxicity at 48 h, 50 µM [3]: 23.7% | inhibition [25]: Active | inhibition [9]: 13.5% | Activity [26]: 0.55% | inhibition [27]: inactive | Activity [28]: 52.83% | Activity [29]: 21.77% | inhibition [30]: 67.4% | Activity [31]: 62.29% | Activity [32]: 52.83% | cytotoxicity at 48 h, 50 µM [4]: 18.7% | cytotoxicity at 48 h, 100 µM [5]: 31.8% | inhibition [33]: Active | Activity [34]: 9.38% | IC50 [6]: > 50 µM | Activity [35]: 13.43% | IC50 [7]: 28.7 µM | Activity [36]: 1.28%
